Measured values published in ChEMBL document CHEMBL1122554, “Synthesis and antitumor activity of tropolone derivatives” (1984).
≈ marks a conversion by molar mass, not a printed value.

These molecules were tested on Mus musculus (assay: In vivo antitumor activity was measured in mice (P388 leukemia) at dose 100 mg/kg after intraperitoneal administration). Conditions: not given.
Assay type: functional
In short: (§1)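 Groups of six CDF1 mice were inoculated ip with 10⁶ P388 leukemia cells. Ip drug dosing began 24 h later, given once daily for 1 and 5 days. %T/C = median survival time of the treated group ÷ median survival time of the tumor control group × 100.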
`CCOC(/C=C/c1ccccc1)c1ccc(C(C)C)cc(=O)c1O` (stereo not given) gave a T/C of 112%.
Work on `COc1cc(C(C)C)ccc(C2OCCc3ccccc32)c1=O` (stereo not given) yielded a T/C of 92%.
With `COc1cc(C(C)C)cccc1=O` the T/C was 108%.
Molecule `CCOC(c1ccccc1)c1ccc(C(C)C)cc(=O)c1O` (stereo not given) has a T/C of 102%.
`COc1c(C2OCCc3ccccc32)ccc(C(C)C)cc1=O` (stereo not given) was tested, and the T/C was 93%.
`O=c1ccccc(C2OCCc3ccccc32)c1O` (stereo not given) showed a T/C of 104%.
With `CC(C)c1ccc(Cc2ccccc2)c(O)c(=O)c1` the T/C was 94%.
Work on `C/C=C/C(OCC)c1ccc(C(C)C)cc(=O)c1O` (stereo not given) yielded a T/C of 101%.
`CCOC(c1ccc(C)cc1)c1ccc(C(C)C)cc(=O)c1O` (stereo not given) was tested, and the T/C was 105%.
Work on `CC(C)c1ccc(C2OCCc3ccccc32)c(O)c(=O)c1` (stereo not given) yielded a T/C of 127%.

These molecules were tested on Mus musculus (assay: In vivo antitumor activity was measured in mice (P388 leukemia) at dose 50 mg/kg after intraperitoneal administration). Conditions: not given.
Assay type: functional
In short: as §1
In the case of `COc1cc(C(C)C)cccc1=O`, the T/C is reported as 106%.
With `CC(C)c1ccc(C2OCCc3ccccc32)c(O)c(=O)c1` (stereo not given) the T/C was 128%.
`CC(C)c1cccc(=O)c(O)c1` [HINOKITIOL] was tested, and the T/C was 103%.

The molecules below were run on Mus musculus (assay: In vivo antitumor activity was measured in mice (P388 leukemia)at dose 100 mg/kg after intraperitoneal administration). Conditions: not given.
Assay type: functional
In short: (§2)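 Groups of six CDF1 mice inoculated ip with 10⁶ P388 leukemia cells; ip drug treatment begun 24 h after inoculation, listed dose given once a day for 1 and 5 days. Endpoint: median survival time of treated group divided by that of tumor controls ×100 (% T/C).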
`CC(C)c1cccc(=O)c(O)c1` [HINOKITIOL] showed a T/C of 100%.

What follows are molecules tested on Mus musculus (assay: In vivo antitumor activity was measured in mice (P388 leukemia) at dose 400 mg/kg after intraperitoneal administration). Conditions: not given.
Assay type: functional
In short: as §1
`CCOC(c1ccc(OC)cc1)c1ccc(C(C)C)cc(=O)c1O` (stereo not given) gave a T/C of 140%.
In the case of `CCOC(/C=C/c1ccccc1)c1ccc(C(C)C)cc(=O)c1O` (stereo not given), the T/C is reported as 0%.
`COc1cc(C(C)C)ccc(C2OCCc3ccccc32)c1=O` (stereo not given) showed a T/C of 98%.
For `CCOC(c1ccccc1)c1ccc(C(C)C)cc(=O)c1O` (stereo not given), the T/C was 0%.
Molecule `COc1c(C2OCCc3ccccc32)ccc(C(C)C)cc1=O` (stereo not given) has a T/C of 98%.
In the case of `O=c1ccccc(C2OCCc3ccccc32)c1O` (stereo not given), the T/C is reported as 0%.
In the case of `CC(C)c1ccc(Cc2ccccc2)c(O)c(=O)c1`, the T/C is reported as 88%.
With `C/C=C/C(OCC)c1ccc(C(C)C)cc(=O)c1O` (stereo not given) the T/C was 115%.
Molecule `CCOC(c1ccc(N(C)C)cc1)c1ccc(C(C)C)cc(=O)c1O` (stereo not given) has a T/C of 0%.
`CC(C)c1ccc(C2OCCc3ccccc32)c(O)c(=O)c1` (stereo not given) showed a T/C of 108%.
Work on `CC(C)c1cccc(=O)c(O)c1` [HINOKITIOL] yielded a T/C of 0%.

The molecules below were run on Mus musculus (assay: In vivo antitumor activity was measured in mice (P388 leukemia)at dose 200 mg/kg after intraperitoneal administration). Conditions: not given.
Assay type: functional
In short: as §2
With `CC(C)c1cccc(=O)c(O)c1` [HINOKITIOL] the T/C was 62%.

The molecules below were run on KB (assay: In vitro inhibitory activity against growth of KB cells derived from human epidermoid carcinoma of the mouth). Conditions: not given.
Assay type: functional
In short: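 KB human epidermoid carcinoma cells grown at 37 °C in 5% CO2–95% air and seeded at 2100 cells/cm². After 24 h the medium was changed and graded drug (0.3–100 µg/mL) added, two dishes per concentration. After 48 h of exposure, cells were trypsinized and counted by Coulter counter. IC50 was read from a plot of log concentration vs. growth rate (% of control).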
`CCOC(c1ccc(OC)cc1)c1ccc(C(C)C)cc(=O)c1O` (stereo not given) was tested, and the ID50 was 1.5 µM.
Work on `COc1cc(C(C)C)ccc(C2OCCc3ccccc32)c1=O` (stereo not given) yielded an ID50 of 93 µM.
For `COc1cc(C(C)C)cccc1=O`, the ID50 was 278 µM.
For `CCOC(c1ccccc1)c1ccc(C(C)C)cc(=O)c1O` (stereo not given), the ID50 was 1 µM.
In the case of `COc1c(C2OCCc3ccccc32)ccc(C(C)C)cc1=O` (stereo not given), the ID50 is reported as 58 µM.
With `O=c1ccccc(C2OCCc3ccccc32)c1O` (stereo not given) the ID50 was 1.6 µM.
In the case of `CC(C)c1ccc(Cc2ccccc2)c(O)c(=O)c1`, the ID50 is reported as 2 µM.
With `C/C=C/C(OCC)c1ccc(C(C)C)cc(=O)c1O` (stereo not given) the ID50 was 4.5 µM.
Work on `CCOC(c1ccc(C)cc1)c1ccc(C(C)C)cc(=O)c1O` (stereo not given) yielded an ID50 of 9.9 µM.
With `CCOC(c1ccc(N(C)C)cc1)c1ccc(C(C)C)cc(=O)c1O` (stereo not given) the ID50 was 1.7 µM.
With `CC(C)c1ccc(C2OCCc3ccccc32)c(O)c(=O)c1` (stereo not given) the ID50 was 1.7 µM.
`CC(C)c1cccc(=O)c(O)c1` [HINOKITIOL] gave an ID50 of 3.6 µM.

Same assay, conditions: Homo sapiens, KB; read-out: ID50 (the source's name)
Work on `CCOC(c1ccc(OC)cc1)c1ccc(C(C)C)cc(=O)c1O` (stereo not given) yielded an IC50 of 0.5 µg/mL (≈ 1.52 µM).
`COc1cc(C(C)C)ccc(C2OCCc3ccccc32)c1=O` (stereo not given) showed an IC50 of 29 µg/mL (≈ 93.4 µM).
Molecule `COc1cc(C(C)C)cccc1=O` has an IC50 of 49.5 µg/mL (≈ 278 µM).
`CCOC(c1ccccc1)c1ccc(C(C)C)cc(=O)c1O` (stereo not given) gave an IC50 of 0.3 µg/mL (≈ 1.01 µM).
For `COc1c(C2OCCc3ccccc32)ccc(C(C)C)cc1=O` (stereo not given), the IC50 was 18 µg/mL (≈ 58 µM).
`O=c1ccccc(C2OCCc3ccccc32)c1O` (stereo not given) showed an IC50 of 0.5 µg/mL (≈ 1.97 µM).
In the case of `CC(C)c1ccc(Cc2ccccc2)c(O)c(=O)c1`, the IC50 is reported as 0.5 µg/mL (≈ 1.97 µM).
Molecule `C/C=C/C(OCC)c1ccc(C(C)C)cc(=O)c1O` (stereo not given) has an IC50 of 1.2 µg/mL (≈ 4.57 µM).
`CCOC(c1ccc(C)cc1)c1ccc(C(C)C)cc(=O)c1O` (stereo not given) was tested, and the IC50 was 6.2 µg/mL (≈ 19.8 µM).
Work on `CCOC(c1ccc(N(C)C)cc1)c1ccc(C(C)C)cc(=O)c1O` (stereo not given) yielded an IC50 of 0.6 µg/mL (≈ 1.76 µM).
In the case of `CC(C)c1ccc(C2OCCc3ccccc32)c(O)c(=O)c1` (stereo not given), the IC50 is reported as 0.5 µg/mL (≈ 1.69 µM).
Molecule `CC(C)c1cccc(=O)c(O)c1` [HINOKITIOL] has an IC50 of 0.5 µg/mL (≈ 3.04 µM).

Each molecule was assayed on Mus musculus (assay: In vivo antitumor activity was measured in mice (P388 leukemia) at dose 200 mg/kg after intraperitoneal administration). Conditions: not given.
Assay type: functional
In short: as §1
For `CCOC(c1ccc(OC)cc1)c1ccc(C(C)C)cc(=O)c1O` (stereo not given), the T/C was 128%.
`CCOC(/C=C/c1ccccc1)c1ccc(C(C)C)cc(=O)c1O` (stereo not given) showed a T/C of 100%.
Molecule `COc1cc(C(C)C)ccc(C2OCCc3ccccc32)c1=O` (stereo not given) has a T/C of 94%.
`COc1cc(C(C)C)cccc1=O` was tested, and the T/C was 0%.
For `COc1c(C2OCCc3ccccc32)ccc(C(C)C)cc1=O` (stereo not given), the T/C was 88%.
With `O=c1ccccc(C2OCCc3ccccc32)c1O` (stereo not given) the T/C was 96%.
`C/C=C/C(OCC)c1ccc(C(C)C)cc(=O)c1O` (stereo not given) showed a T/C of 116%.
For `CCOC(c1ccc(C)cc1)c1ccc(C(C)C)cc(=O)c1O` (stereo not given), the T/C was 105%.
`CCOC(c1ccc(N(C)C)cc1)c1ccc(C(C)C)cc(=O)c1O` (stereo not given) showed a T/C of 128%.
With `CC(C)c1ccc(C2OCCc3ccccc32)c(O)c(=O)c1` (stereo not given) the T/C was 126%.
